Assay [1] relates to SGC-7901. Description: Cytotoxicity against human SGC7901 cells after 48 hrs by MTT assay. Type of assay: functional, cell-based. Summed up:
(§1)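 Tumour cells grown to log phase in RPMI 1640 with 10% FBS, seeded at 3 × 10⁴ cells/mL, preincubated 24 h at 37 °C, 5% CO₂. Test samples at pre-set concentrations were added to 6 wells, with 5-fluorouracil as positive reference, for 48 h. MTT was then added for 4 h, formazan was dissolved in DMSO and absorbance read at 570 nm. IC50 from three experiments in triplicate, mean ± SD.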
On the technique in general: Tetrazolium dyes change colour on reduction, which living cells bring about.

The next assay has as its system PC-3. The assay is described as follows: Cytotoxicity against human PC3 cells after 48 hrs by MTT assay. Type of assay: functional, cell-based. Summed up: as §1
For another assay, the system named is A-431. The assay is described as follows: Cytotoxicity against human A431 cells after 48 hrs by MTT assay. It is filed as functional, cell-based. The method in brief: as §1
Assay [2] has as its target DNA polymerase I, thermostable (Thermus aquaticus, UniProt P19821). Description: Inhibition of Taq polymerase. The method in brief:
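Taq polymerase inhibition was monitored alongside the modified TRAP assay to detect interference with the amplification step. IC50 was the concentration giving 50% Taq polymerase inhibition.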

In assay [3] the target is Telomerase reverse transcriptase (Homo sapiens, UniProt O14746). Description: Inhibition of telomerase in human SGC7901 cells by TRAP assay. Type of assay: cell-based, SGC-7901. The method in brief: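 Modified TRAP assay using SGC-7901 cell extract as the telomerase source. IC50 taken from three experiments in triplicate, mean ± SD.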
Telomerase reverse transcriptase, sequence (O14746 whole entry): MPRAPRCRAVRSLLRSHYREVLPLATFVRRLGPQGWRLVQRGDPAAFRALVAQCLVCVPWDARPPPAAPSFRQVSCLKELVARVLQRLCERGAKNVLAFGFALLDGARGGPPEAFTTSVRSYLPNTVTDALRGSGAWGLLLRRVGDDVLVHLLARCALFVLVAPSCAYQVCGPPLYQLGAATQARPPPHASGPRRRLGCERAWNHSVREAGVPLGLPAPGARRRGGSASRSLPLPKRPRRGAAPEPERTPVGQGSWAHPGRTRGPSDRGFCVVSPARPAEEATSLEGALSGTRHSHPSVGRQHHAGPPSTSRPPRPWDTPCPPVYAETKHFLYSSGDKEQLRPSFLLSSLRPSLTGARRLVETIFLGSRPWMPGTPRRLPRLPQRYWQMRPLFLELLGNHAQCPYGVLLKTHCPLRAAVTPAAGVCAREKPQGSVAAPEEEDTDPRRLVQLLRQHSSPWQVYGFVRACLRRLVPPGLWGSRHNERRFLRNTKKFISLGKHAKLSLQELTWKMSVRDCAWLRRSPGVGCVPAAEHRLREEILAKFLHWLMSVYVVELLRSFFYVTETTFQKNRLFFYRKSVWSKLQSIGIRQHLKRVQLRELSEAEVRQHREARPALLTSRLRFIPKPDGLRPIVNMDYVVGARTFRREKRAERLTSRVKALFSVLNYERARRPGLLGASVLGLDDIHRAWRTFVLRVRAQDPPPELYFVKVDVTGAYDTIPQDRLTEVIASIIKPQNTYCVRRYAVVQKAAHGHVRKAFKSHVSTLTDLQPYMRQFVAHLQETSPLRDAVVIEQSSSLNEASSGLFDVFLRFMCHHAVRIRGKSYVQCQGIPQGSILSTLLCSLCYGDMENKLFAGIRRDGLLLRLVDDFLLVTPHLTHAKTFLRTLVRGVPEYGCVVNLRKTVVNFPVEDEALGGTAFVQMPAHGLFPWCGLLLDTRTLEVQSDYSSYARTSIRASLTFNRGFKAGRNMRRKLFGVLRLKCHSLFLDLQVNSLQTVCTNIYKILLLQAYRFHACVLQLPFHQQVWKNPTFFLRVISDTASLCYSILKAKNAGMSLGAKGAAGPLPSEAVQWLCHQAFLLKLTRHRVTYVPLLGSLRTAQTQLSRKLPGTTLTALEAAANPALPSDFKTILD
For assay [4], the system named is SGC-7901. Description: Selectivity index, ratio of IC50 for Taq polymerase to IC50 for telomerase in human SGC7901 cells. It is filed as cell-based. Summed up:
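Ratio of the concentration giving 50% Taq polymerase inhibition to the concentration giving 50% telomerase inhibition. Telomerase was measured by modified TRAP with SGC-7901 cell extract.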

The mark [5] stands for this setting: Homo sapiens, SGC-7901, 48 h, read-out: IC50.
[6] abbreviates: Homo sapiens, PC-3, 48 h, read-out: IC50.
Setting [7] is: Homo sapiens, A-431, 48 h, read-out: IC50.

Converted amounts (≈) assume the structure as drawn.

As usually defined, the IC50 is the point on the concentration scale where inhibition reaches its midpoint.

DNA polymerase I, thermostable, sequence (P19821 whole entry): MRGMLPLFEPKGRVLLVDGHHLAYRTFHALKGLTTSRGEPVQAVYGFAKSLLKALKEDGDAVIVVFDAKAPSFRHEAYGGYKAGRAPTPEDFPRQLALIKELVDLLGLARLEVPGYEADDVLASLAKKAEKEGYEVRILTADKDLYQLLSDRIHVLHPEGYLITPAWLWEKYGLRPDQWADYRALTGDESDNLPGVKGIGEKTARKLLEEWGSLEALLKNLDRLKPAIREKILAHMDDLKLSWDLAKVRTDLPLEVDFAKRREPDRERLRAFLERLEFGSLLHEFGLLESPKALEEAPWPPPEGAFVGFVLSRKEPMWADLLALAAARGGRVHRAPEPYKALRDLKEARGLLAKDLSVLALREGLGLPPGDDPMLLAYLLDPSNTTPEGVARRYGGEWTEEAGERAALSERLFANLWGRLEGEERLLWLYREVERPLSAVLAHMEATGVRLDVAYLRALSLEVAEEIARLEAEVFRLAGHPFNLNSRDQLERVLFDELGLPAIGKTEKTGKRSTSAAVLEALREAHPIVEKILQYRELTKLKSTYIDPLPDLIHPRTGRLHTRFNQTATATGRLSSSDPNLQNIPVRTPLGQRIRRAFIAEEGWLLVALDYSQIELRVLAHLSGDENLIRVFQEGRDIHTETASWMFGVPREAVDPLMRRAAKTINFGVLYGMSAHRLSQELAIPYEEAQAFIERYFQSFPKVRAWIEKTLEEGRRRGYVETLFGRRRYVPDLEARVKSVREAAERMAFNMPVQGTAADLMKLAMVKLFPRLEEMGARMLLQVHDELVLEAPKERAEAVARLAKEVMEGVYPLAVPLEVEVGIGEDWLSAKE

`CC(=O)N1N=C(c2cc3c(Br)cccc3oc2=O)CC1c1ccccc1` (centres undefined): the IC50 in the assay on SGC-7901 [1] (setting [5]) was 28.9 µg/mL (≈ 70.3 µM); in the assay on PC-3 (setting [6]), 58.1 µg/mL (≈ 141 µM); with A-431 (setting [7]), 48.1 µg/mL (≈ 117 µM); in assay [2] (read-out: IC50) it was 4 µM; in assay [3] (read-out: IC50) it was 1.8 µM. Also, the Selectivity Index with SGC-7901 [4] turned out to be 2.2.

Regarding `O=c1[nH]cc(F)c(=O)[nH]1` [FLUOROURACIL], the IC50 in the assay on PC-3 (setting [6]) turned out to be 2.48 µg/mL (≈ 19.1 µM); in the assay on A-431 (setting [7]) it was 2.17 µg/mL (≈ 16.7 µM).

On to `CC(=O)N1N=C(c2cc3c(Br)cccc3oc2=O)CC1c1ccc(O)cc1` (centres undefined), for which the IC50 in the assay on SGC-7901 [1] (setting [5]) came out at 22.3 µg/mL (≈ 52.3 µM); in the assay on PC-3 (setting [6]) it was 38.8 µg/mL (≈ 90.7 µM); with A-431 (setting [7]) it was 68.3 µg/mL (≈ 160 µM); in assay [2] (read-out: IC50), 10 µM; in assay [3] (read-out: IC50) it was 4 µM. The Selectivity Index with SGC-7901 [4] was 2.5.

For the compound `CC1=NN(C=O)C(c2ccccc2O)C1` (centres undefined), the IC50 entry in the assay with SGC-7901 [1] (sgc-7901) was “Not Active”; in the assay on PC-3 (setting [6]) it was 65.1 µg/mL (≈ 319 µM); with A-431 (a-431) it was “Not Active”; in assay [2] it was “Not Active”; in assay [3] (sgc-7901), “Not Active”.

Take `CC(=O)N1N=C(c2cc3ccccc3oc2=O)CC1c1ccccc1` (centres undefined): the IC50 came out at 2.69 µg/mL (≈ 8.09 µM) in the assay with SGC-7901 [1] (setting [5]); 40.2 µg/mL (≈ 121 µM) in the assay with PC-3 (setting [6]); 51.7 µg/mL (≈ 156 µM) in the assay on A-431 (setting [7]); 6 µM in assay [2] (read-out: IC50); 2 µM in assay [3] (read-out: IC50). Also, the Selectivity Index with SGC-7901 [4] amounted to 3.

Regarding `CC[n+]1c(-c2ccccc2)c2cc(N)ccc2c2ccc(N)cc21` [HOMIDIUM BROMIDE], in assay [3] (read-out: IC50), the IC50 was determined as 2.5 µM.

In the case of `CC(=O)N1N=C(c2cc3ccccc3oc2=O)CC1c1ccc(Cl)cc1Cl` (centres undefined), the IC50 in the assay on SGC-7901 [1] (setting [5]) worked out at 39.9 µg/mL (≈ 99.5 µM); with PC-3 (setting [6]), 46.7 µg/mL (≈ 116 µM); in the assay on A-431 (setting [7]) it was 68.7 µg/mL (≈ 171 µM); in assay [2] (read-out: IC50) it was 20.7 µM; in assay [3] (read-out: IC50), 9.6 µM. Also, in the assay on SGC-7901 [4], the Selectivity Index was found to be 2.1.

On to `CC(=O)N1N=C(c2cc3ccccc3oc2=O)CC1c1ccccc1Cl` (centres undefined), for which the IC50 was determined as 29.9 µg/mL (≈ 81.6 µM) in the assay with SGC-7901 [1] (setting [5]); 55.1 µg/mL (≈ 150 µM) in the assay with PC-3 (setting [6]); 50.6 µg/mL (≈ 138 µM) in the assay with A-431 (setting [7]); 16.8 µM in assay [2] (read-out: IC50); 6.5 µM in assay [3] (read-out: IC50). Besides, in the assay on SGC-7901 [4], the Selectivity Index was determined as 2.6.

Take `CC(=O)N1N=C(c2cc3ccccc3oc2=O)CC1c1ccc(O)cc1` (centres undefined): the IC50 in the assay with SGC-7901 [1] (setting [5]) worked out at 35.9 µg/mL (≈ 103 µM); in the assay with PC-3 (setting [6]) it was 58.7 µg/mL (≈ 169 µM); with A-431 (setting [7]), 73 µg/mL (≈ 209 µM); in assay [2] (read-out: IC50) it was 58.5 µM; in assay [3] (read-out: IC50) it was 29.1 µM. For the same compound, the Selectivity Index with SGC-7901 [4] was 2.

Consider `COc1ccc(/C=C/C(=O)c2cc3ccccc3oc2=O)cc1`, for which the IC50 result (in the assay on SGC-7901 [1] (sgc-7901); with PC-3 (pc-3); with A-431 (a-431); in assay [2]; in assay [3] (sgc-7901)) was “Not Active” throughout.

Turning to `COc1ccc(C2CC(c3cc4ccccc4oc3=O)=NN2C(C)=O)cc1` (centres undefined), the IC50 is 48.7 µg/mL (≈ 134 µM) with SGC-7901 [1] (setting [5]); “Not Active” in the assay with PC-3 (pc-3); 68.7 µg/mL (≈ 190 µM) with A-431 (setting [7]); “Not Active” in assay [2]; 36.7 µM in assay [3] (read-out: IC50).

These data come from ChEMBL document CHEMBL1255538, “Synthesis and molecular docking study of novel coumarin derivatives containing 4,5-dihydropyrazole moiety as potential antitumor agents” (Bioorg Med Chem Lett, 2010).
